# Key:
# Casein kinase II = Casein kinase II (Homo sapiens, UniProt P19784+P67870+P68400); experiment: Inhibition of CK2; format: protein-complex assay
# [1] = molecular target: Rho-associated protein kinase 2 (Homo sapiens) (UniProt O75116); experiment: Inhibition of ROCK2 at 10 uM relative to control; values are per cent of control
# [2] = molecular target: 3-phosphoinositide-dependent protein kinase 1 (Homo sapiens) (UniProt O15530); experiment: Inhibition of PDK1 at 10 uM relative to control; values are per cent of control
# [3] = molecular target: Mitogen-activated protein kinase 14 (Homo sapiens) (UniProt Q16539); experiment: Inhibition of SAPK2a/p38 at 10 uM relative to control; values are per cent of control
# [4] = molecular target: Mitogen-activated protein kinase 13 (Homo sapiens) (UniProt O15264); experiment: Residual activity of SAPK4/p38delta at 10 uM relative to control
# [5] = molecular target: Protein kinase C alpha type (Homo sapiens) (UniProt P17252); experiment: Inhibition of PKCalpha at 10 uM relative to control; values are per cent of control
# [6] = molecular target: Ribosomal protein S6 kinase alpha-1 (Homo sapiens, UniProt Q15418); experiment: Residual activity of MAPKAPK1a at 10 uM relative to control
# [7] = molecular target: Dual specificity tyrosine-phosphorylation-regulated kinase 1A (Homo sapiens, UniProt Q13627); experiment: Inhibition of DYRK1A at 10 uM relative to control; values are per cent of control
# [8] = molecular target: MAP kinase-activated protein kinase 5 (Homo sapiens) (UniProt Q8IW41); experiment: Residual activity of PRAK at 10 uM relative to control
# Chain of MAP kinase-activated protein kinase 5 (Homo sapiens) (Q8IW41 whole entry): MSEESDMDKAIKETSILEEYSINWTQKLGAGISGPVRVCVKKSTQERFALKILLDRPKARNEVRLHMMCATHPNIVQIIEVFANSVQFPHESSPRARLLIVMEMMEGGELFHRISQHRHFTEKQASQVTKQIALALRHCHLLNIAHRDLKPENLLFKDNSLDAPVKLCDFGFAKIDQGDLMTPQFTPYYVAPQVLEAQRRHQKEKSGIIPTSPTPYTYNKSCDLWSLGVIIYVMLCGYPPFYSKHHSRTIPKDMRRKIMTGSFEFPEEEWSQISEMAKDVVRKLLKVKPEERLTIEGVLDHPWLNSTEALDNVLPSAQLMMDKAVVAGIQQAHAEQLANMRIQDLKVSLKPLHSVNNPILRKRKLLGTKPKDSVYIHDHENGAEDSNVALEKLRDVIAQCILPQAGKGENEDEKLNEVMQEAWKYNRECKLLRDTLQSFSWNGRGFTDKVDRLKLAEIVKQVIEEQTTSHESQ
# [9] = molecular target: Mitogen-activated protein kinase 11 (Homo sapiens) (UniProt Q15759); experiment: Inhibition of SAPK2b/p38--beta-2 at 10 uM relative to control; values are per cent of control
# [10] = molecular target: Ribosomal protein S6 kinase beta-1 (Homo sapiens) (UniProt P23443); experiment: Residual activity of S6K1 at 10 uM relative to control
# Chain of Ribosomal protein S6 kinase beta-1 (Homo sapiens) (P23443 whole entry, looked up): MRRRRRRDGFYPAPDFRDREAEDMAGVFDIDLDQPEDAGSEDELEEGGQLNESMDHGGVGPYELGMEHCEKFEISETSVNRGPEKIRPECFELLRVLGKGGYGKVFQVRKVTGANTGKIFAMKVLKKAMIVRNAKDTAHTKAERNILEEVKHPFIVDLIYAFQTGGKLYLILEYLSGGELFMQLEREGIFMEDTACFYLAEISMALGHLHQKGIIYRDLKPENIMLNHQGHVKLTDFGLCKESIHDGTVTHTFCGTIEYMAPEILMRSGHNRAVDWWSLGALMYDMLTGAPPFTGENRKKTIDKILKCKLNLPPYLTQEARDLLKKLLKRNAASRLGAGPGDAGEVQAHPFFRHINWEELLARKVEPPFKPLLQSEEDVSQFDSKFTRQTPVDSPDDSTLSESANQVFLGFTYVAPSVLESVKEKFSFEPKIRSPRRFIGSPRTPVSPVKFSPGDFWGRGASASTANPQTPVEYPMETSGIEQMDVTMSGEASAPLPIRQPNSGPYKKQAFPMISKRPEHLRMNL
# [11] = molecular target: RAC-alpha serine/threonine-protein kinase (Homo sapiens) (UniProt P31749); experiment: Inhibition of PKBalpha at 10 uM relative to control; values are per cent of control
# [12] = molecular target: Ribosomal protein S6 kinase alpha-5 (Homo sapiens) (UniProt O75582); experiment: Residual activity of MSK1 at 10 uM relative to control
# [13] = molecular target: Tyrosine-protein kinase CSK (Homo sapiens) (UniProt P41240); experiment: Inhibition of CSK at 10 uM relative to control
# Chain of Tyrosine-protein kinase CSK (Homo sapiens) (P41240 2-450 limits assumed): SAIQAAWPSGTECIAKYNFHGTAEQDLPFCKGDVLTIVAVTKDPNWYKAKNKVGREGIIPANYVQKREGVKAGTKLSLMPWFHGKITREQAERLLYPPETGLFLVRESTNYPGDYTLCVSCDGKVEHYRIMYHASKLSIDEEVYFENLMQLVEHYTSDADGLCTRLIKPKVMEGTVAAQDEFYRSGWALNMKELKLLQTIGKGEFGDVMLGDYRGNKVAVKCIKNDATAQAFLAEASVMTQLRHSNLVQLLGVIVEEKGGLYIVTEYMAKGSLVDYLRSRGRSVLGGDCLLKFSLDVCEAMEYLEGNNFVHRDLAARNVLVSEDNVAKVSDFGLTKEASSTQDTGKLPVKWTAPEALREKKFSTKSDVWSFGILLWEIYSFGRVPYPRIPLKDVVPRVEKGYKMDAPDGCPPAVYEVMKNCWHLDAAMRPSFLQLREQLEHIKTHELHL
# Outline: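 Kinase selectivity panel: activity of each kinase measured with inhibitor at 10 μM. Residual activity is expressed as a percentage of a control run without inhibitor. Assays were linear with respect to time and enzyme concentration. Lyn, c-Fgr and Syk were purified from rat spleen. Golgi CK came from rat lactating mammary gland.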
# Jurkat = experiment: Inhibition of cell viability in Jurkat T cells after 24 hrs by MTT method; format: functional, cell-based; conditions: Homo sapiens
# Outline: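 Human Jurkat T-leukemia cells, grown in RPMI-1640 with 10% FCS, were resuspended at 10⁶ cells/mL in medium with 1% FCS. They were exposed to increasing compound concentrations for 24 h at 37 °C. Controls received DMSO (0.5% v/v), set as 100% viability. Viability was read by MTT. Values are means ± SEM of three separate experiments; DC50 was taken as the concentration halving viability.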
# [14] = molecular target: MAP kinase-activated protein kinase 2 (Homo sapiens) (UniProt P49137); experiment: Inhibition of MAPKAPK2 at 10 uM relative to control; values are per cent of control
# [15] = molecular target: Casein kinase I (Homo sapiens) (UniProt Q9HCP0+P78368+P48730+P49674+P48729); experiment: Residual activity of CK1 at 10 uM relative to control
# [16] = molecular target: Mitogen-activated protein kinase 8 (Homo sapiens) (UniProt P45983); experiment: Inhibition of JNK/SAPK1c at 10 uM relative to control; values are per cent of control
# [17] = molecular target: Tyrosine-protein kinase Lyn (Homo sapiens) (UniProt P07948); experiment: Residual activity of Lyn at 10 uM relative to control
# [18] = molecular target: Mitogen-activated protein kinase 12 (Homo sapiens) (UniProt P53778); experiment: Residual activity of SAPK3/p38gamma relative to control
# [19] = molecular target: Glycogen synthase kinase-3 beta (Homo sapiens) (UniProt P49841); experiment: Inhibition of GSKbeta at 10 uM relative to control; values are per cent of control
# Chain of Glycogen synthase kinase-3 beta (Homo sapiens) (P49841 whole entry, looked up): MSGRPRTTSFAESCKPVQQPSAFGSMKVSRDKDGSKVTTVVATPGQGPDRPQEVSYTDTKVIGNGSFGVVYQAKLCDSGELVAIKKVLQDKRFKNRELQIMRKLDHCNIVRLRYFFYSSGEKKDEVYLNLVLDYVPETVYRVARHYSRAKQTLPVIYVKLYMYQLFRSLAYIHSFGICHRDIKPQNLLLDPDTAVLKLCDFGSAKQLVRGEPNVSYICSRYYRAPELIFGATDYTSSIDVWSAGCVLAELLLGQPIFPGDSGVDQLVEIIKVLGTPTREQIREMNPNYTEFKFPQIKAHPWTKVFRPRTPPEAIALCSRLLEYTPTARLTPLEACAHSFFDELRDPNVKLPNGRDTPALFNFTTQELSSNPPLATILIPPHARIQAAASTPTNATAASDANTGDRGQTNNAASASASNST
# [20] = molecular target: Dual specificity mitogen-activated protein kinase kinase 1 (Homo sapiens, UniProt Q02750); experiment: Inhibition of MKK1 at 10 uM relative to control; values are per cent of control
# [21] = molecular target: cAMP-dependent protein kinase (PKA) (Homo sapiens) (UniProt P22694+P17612+P22612); experiment: Inhibition of PKA at 10 uM relative to control; values are per cent of control
# [22] = molecular target: Serine/threonine-protein kinase Chk1 (Homo sapiens) (UniProt O14757); experiment: Inhibition of at CHK1 at 10 uM relative to control; values are per cent of control
# [23] = molecular target: AMP-activated protein kinase (AMPK) alpha-1/beta-1/gamma-1 (Homo sapiens) (UniProt P54619+Q9Y478+Q13131); experiment: Inhibition of AMPK at 10 uM relative to control; values are per cent of control
# Chain of AMP-activated protein kinase (AMPK) alpha-1/beta-1/gamma-1 (Homo sapiens) (P54619 whole entry): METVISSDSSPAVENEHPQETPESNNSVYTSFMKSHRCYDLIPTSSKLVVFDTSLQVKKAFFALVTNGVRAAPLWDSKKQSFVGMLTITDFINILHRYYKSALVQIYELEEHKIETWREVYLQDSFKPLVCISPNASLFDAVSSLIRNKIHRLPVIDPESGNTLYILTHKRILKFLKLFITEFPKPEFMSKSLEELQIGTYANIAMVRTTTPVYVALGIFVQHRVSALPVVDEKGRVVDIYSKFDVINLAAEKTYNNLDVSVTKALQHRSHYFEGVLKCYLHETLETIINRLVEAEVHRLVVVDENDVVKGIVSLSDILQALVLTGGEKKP
# Chain of AMP-activated protein kinase (AMPK) alpha-1/beta-1/gamma-1 (Homo sapiens) (Q13131 whole entry partner): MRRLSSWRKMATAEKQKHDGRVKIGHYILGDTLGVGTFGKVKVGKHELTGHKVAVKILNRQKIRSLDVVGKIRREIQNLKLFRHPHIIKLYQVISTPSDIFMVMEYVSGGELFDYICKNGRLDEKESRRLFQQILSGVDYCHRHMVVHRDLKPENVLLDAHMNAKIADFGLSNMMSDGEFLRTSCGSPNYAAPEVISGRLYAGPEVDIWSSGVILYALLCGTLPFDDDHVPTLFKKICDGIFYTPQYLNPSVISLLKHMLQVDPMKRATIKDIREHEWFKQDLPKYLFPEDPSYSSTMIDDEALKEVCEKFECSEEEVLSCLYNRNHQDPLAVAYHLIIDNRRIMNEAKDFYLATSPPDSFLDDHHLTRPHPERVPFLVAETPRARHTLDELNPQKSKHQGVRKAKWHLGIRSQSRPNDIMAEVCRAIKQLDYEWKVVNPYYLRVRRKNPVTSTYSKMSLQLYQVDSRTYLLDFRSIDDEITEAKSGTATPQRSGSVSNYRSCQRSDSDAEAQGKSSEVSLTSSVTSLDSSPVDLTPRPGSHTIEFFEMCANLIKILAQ
# Chain of AMP-activated protein kinase (AMPK) alpha-1/beta-1/gamma-1 (Homo sapiens) (Q9Y478 2-270 partner limits assumed): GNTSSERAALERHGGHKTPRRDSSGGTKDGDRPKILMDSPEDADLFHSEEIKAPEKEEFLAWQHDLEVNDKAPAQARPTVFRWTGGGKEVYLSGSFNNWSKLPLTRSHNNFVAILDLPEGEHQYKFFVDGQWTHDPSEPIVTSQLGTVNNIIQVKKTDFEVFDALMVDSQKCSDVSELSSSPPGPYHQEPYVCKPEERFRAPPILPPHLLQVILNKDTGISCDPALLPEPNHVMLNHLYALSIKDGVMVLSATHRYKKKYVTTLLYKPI
# [24] = molecular target: Tyrosine-protein kinase SYK (Rattus norvegicus) (UniProt Q64725); experiment: Residual activity of Syk at 10 uM relative to control
# Chain of Tyrosine-protein kinase SYK (Rattus norvegicus) (Q64725 whole entry, looked up): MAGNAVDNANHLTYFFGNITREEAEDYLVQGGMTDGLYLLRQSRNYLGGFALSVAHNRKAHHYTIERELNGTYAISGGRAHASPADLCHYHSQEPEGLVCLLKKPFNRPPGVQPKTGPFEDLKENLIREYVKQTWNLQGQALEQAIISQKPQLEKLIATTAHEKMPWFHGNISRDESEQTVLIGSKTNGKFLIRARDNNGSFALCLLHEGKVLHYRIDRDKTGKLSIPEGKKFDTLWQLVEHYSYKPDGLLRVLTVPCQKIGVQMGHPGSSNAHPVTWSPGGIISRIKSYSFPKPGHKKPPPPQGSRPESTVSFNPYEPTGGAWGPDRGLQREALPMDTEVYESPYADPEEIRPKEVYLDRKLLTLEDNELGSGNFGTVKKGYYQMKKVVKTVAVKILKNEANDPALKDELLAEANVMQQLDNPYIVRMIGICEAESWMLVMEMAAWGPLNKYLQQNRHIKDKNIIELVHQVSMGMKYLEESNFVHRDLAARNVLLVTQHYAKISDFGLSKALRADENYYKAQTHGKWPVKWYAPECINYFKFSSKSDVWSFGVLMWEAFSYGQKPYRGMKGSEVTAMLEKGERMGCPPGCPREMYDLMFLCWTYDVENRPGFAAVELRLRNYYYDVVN
# [25] = molecular target: Serine/threonine-protein kinase Sgk1 (Homo sapiens) (UniProt O00141); experiment: Inhibition of SGK at 10 uM relative to control; values are per cent of control
# Homo sapiens [26] = organism: Homo sapiens; experiment: Inhibition of PP2A at 10 uM relative to control; values are per cent of control
# Homo sapiens [27] = organism: Homo sapiens; experiment: Inhibition of phosphorylase kinase at 10 uM relative to control
# [28] = molecular target: Mitogen-activated protein kinase 1 (Homo sapiens) (UniProt P28482); experiment: Inhibition of MAPK2/ERK2 at 10 uM relative to control; values are per cent of control
# Chain of Casein kinase II (P67870 whole entry): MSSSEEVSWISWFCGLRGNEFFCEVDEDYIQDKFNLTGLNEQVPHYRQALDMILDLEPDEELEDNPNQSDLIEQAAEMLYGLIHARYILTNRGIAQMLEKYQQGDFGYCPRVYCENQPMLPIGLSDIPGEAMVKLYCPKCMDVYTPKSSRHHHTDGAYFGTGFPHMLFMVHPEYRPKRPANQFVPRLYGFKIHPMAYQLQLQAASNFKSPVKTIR
# Chain of Casein kinase II (P68400 whole entry): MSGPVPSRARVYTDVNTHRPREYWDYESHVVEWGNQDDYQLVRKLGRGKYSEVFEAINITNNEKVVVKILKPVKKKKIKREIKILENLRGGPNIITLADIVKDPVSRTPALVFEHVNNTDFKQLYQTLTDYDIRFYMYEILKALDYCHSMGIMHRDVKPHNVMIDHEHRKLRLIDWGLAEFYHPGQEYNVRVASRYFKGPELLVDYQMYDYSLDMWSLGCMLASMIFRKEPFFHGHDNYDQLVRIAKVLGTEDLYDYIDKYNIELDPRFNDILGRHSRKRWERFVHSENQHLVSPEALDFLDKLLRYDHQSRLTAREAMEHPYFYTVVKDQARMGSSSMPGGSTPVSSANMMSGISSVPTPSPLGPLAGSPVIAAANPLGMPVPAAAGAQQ
# Chain of Casein kinase II (P19784 whole entry): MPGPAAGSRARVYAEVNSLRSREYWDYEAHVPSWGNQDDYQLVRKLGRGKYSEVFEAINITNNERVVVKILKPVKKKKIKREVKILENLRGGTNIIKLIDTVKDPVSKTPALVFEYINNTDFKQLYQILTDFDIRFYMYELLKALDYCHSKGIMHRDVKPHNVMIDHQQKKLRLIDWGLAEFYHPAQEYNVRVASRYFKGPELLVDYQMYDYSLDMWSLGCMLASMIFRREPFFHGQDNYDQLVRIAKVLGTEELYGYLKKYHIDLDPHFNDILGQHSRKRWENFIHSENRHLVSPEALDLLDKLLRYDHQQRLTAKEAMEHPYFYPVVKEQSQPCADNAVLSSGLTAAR
smiles,measurement,setting,value
O=c1[nH]c2c(Br)c(Br)c(Br)c(Br)c2[nH]1,IC50,Casein kinase II,360 nM
same,Ki,Casein kinase II,150 nM
NC(=O)Cn1c(Br)nc2c(Br)c(Br)c(Br)c(Br)c21,IC50,Casein kinase II,1570 nM
same,Ki,Casein kinase II,1900 nM
CC(C)Nc1nc2c(Br)c(Br)c(Br)c(Br)c2n1C,IC50,Casein kinase II,180 nM
same,Ki,Casein kinase II,190 nM
Cn1c(=O)[nH]c2c(Br)c(Br)c(Br)c(Br)c21,IC50,Casein kinase II,390 nM
same,Ki,Casein kinase II,200 nM
Brc1c(Br)c(Br)c2[nH]nnc2c1Br [TETRABROMOBENZOTRIAZOLE],residual activity,[1],91%
same,residual activity,[2],97%
same,residual activity,[3],107%
same,residual activity,[4],99%
same,residual activity,[5],102%
same,residual activity,[6],90%
same,residual activity,[7],22%
same,residual activity,[8],87%
same,residual activity,[9],103%
same,residual activity,[10],89%
same,residual activity,[11],91%
same,residual activity,[12],111%
same,inhibition,[13],101%
same,DC50,Jurkat,17000 nM
same,residual activity,[14],108%
same,residual activity,[15],91%
same,residual activity,[16],93%
same,residual activity,[17],99%
same,residual activity,[18],89%
same,residual activity,[19],64%
same,residual activity,[20],94%
same,residual activity,[21],90%
same,residual activity,[22],101%
same,residual activity,[23],96%
same,residual activity,[24],102%
same,residual activity,[25],97%
same,residual activity,Homo sapiens [26],117%
same,residual activity,Homo sapiens [27],49%
same,residual activity,[28],111%
Nc1nc2c(Br)c(Br)c(Br)c(Br)c2[nH]1,IC50,Casein kinase II,300 nM
same,Ki,Casein kinase II,90 nM
O=C(O)CSc1nc2c(Br)c(Br)c(Br)c(Br)c2[nH]1,IC50,Casein kinase II,250 nM
same,Ki,Casein kinase II,180 nM
CN(C)CCNc1nc2c(Br)c(Br)c(Br)c(Br)c2[nH]1,IC50,Casein kinase II,250 nM
same,Ki,Casein kinase II,160 nM
C=CCn1c(Br)nc2c(Br)c(Br)c(Br)c(Br)c21,IC50,Casein kinase II,880 nM
same,Ki,Casein kinase II,630 nM
Brc1nc2c(Br)c(Br)c(Br)c(Br)c2[nH]1,IC50,Casein kinase II,740 nM
same,Ki,Casein kinase II,230 nM
OCCNc1nc2c(Br)c(Br)c(Br)c(Br)c2[nH]1,IC50,Casein kinase II,270 nM
same,Ki,Casein kinase II,130 nM
CSc1nc2c(Br)c(Br)c(Br)c(Br)c2n1C,IC50,Casein kinase II,600 nM
same,Ki,Casein kinase II,360 nM

# Reference: ChEMBL document CHEMBL1149250, “Optimization of protein kinase CK2 inhibitors derived from 4,5,6,7-tetrabromobenzimidazole” (J Med Chem, 2004)
